The values below come from ChEMBL document CHEMBL3232862, “Optimization of chemical functionalities of indole-2-carboxamides to improve allosteric parameters for the cannabinoid receptor 1 (CB1)” (J Med Chem, 2014).

Activity calls are given as the source filed them. No cut-off for these calls is given here.

For experiment [1], the target named is Cannabinoid receptor 1 (Homo sapiens) (UniProt P21554). Kind of experiment: Positive allosteric modulation of cannabinoid CB1 receptor (unknown origin) expressed in HEK293 cells assessed as effect on ERK1/2 phosphorylation at 5 uM by Western blot analysis in absence of siRNA targeting beta-arrestin 1. In kind it is cell-based. In a few lines: (§1)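 HEK293 cells were lipofectamine-transfected with CB1, with or without β-arrestin 1 siRNA (2.6 μg) or a nonsilencing control. After 24 h they were serum-starved for 18 h, with optional PTX at 5 ng/mL for 16 h at 37 °C. Cells were exposed 5 min to modulator (0–10 μM) plus 0.2 μM CP55,940 and lysed. 12 μg protein was run on 10% SDS-PAGE and immunoblotted for phospho-p44/42 and total p44/42.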

Experiment [2] shares this target. Kind of experiment: Positive allosteric modulation of cannabinoid CB1 receptor (unknown origin) expressed in HEK293 cells assessed as induction of ERK1/2 phosphorylation by Western blot analysis in presence of siRNA targeting beta-arrestin 1. Format: cell-based. The method in brief:
as §1

Experiment [3] shares this target. Kind of experiment: Allosteric modulation of cannabinoid CB1 receptor (unknown origin) expressed in HEK293 cells assessed as inhibition of CP55940-induced [35S]GTPgammaS binding after 60 mins by liquid scintillation counting. Format: functional, cell-based. In a few lines: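 Membranes from HEK293 cells transiently expressing CB1 (calcium phosphate transfection, harvested 24 h) were used at 7.5 μg per assay. They were incubated 60 min at 30 °C in Tris pH 7.4, MgCl2, EGTA and NaCl with 0.1 nM [35S]GTPγS, 10 μM GDP, 0.1% BSA and CP55,940 (100 pM–100 μM), with or without modulator. Nonspecific binding was taken with 10 μM GTPγS. Read-out was filtration and scintillation counting, duplicates, ≥3 experiments.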

Experiment [4] shares this target. Kind of experiment: Displacement of [3H]CP55940 from cannabinoid CB1 receptor (unknown origin) expressed in HEK293 cells after 60 mins by liquid scintillation counting. Format: cell-based. The method in brief: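 Membranes from HEK293 cells transiently transfected with CB1 (calcium phosphate), harvested 24 h post-transfection. […] At least nine test concentrations, 100 pM–100 μM. Nonspecific binding defined with 1 μM unlabeled CP55,940. Bound ligand kept below 10%. Filtration on GF/C. Duplicates, ≥3 independent experiments. KB and α obtained by nonlinear regression using the allosteric ternary complex model.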

Experiment [5] shares this target. Kind of experiment: Positive allosteric modulation of cannabinoid CB1 receptor (unknown origin) expressed in HEK293 cells assessed as induction of ERK1/2 phosphorylation by Western blot analysis in absence of siRNA targeting beta-arrestin 1. Format: cell-based. In a few lines:
as §1

For experiment [6] the target is unchanged. Kind of experiment: Positive allosteric modulation of cannabinoid CB1 receptor (unknown origin) expressed in HEK293 cells assessed as induction of ERK1/2 phosphorylation at 0.05 to 10 uM in presence of CP55940 for 5 mins and pre-treated with PTX for 16 hrs by Western blot analysis. In kind it is cell-based. The method in brief: as §1

Cannabinoid receptor 1 (Homo sapiens), sequence (P21554 whole entry): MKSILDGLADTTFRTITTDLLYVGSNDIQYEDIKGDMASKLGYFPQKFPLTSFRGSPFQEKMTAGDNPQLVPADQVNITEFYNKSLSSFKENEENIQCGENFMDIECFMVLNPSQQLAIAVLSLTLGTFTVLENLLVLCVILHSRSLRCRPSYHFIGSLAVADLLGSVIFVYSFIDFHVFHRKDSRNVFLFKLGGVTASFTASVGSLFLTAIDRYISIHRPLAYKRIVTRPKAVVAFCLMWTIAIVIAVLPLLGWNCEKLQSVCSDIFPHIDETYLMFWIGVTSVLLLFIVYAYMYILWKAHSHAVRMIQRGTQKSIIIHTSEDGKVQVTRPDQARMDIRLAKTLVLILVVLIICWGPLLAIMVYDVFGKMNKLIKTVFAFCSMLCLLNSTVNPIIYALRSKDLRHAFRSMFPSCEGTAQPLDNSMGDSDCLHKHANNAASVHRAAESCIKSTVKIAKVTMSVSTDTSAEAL

Turning to `CCCc1c(C(=O)NCCc2ccc(N(C)C)cc2)[nH]c2ccc(Cl)cc12`, the result in experiment [1] was Active. In addition, the inhibition entry in experiment [2] was “inactive”. The inhibition entry in experiment [3] and in experiment [5] was “Dose-dependent effect” throughout. In experiment [4], this molecule registered a Kb of 259 nM.
For `CCCCCCc1c(C(=O)NCCc2ccc(N(C)C)cc2)[nH]c2ccc(Cl)cc12`, the outcome in experiment [6] and in experiment [1] was Active. Also, the inhibition entry in experiment [2] is “inactive”. For the same molecule, the inhibition result in experiment [3] and in experiment [5] was “Dose-dependent effect” each time. Besides, the Kb in experiment [4] worked out at 89.1 nM.
Consider `CCc1c(C(=O)NCCc2ccc(N(C)C)cc2)[nH]c2cc(Cl)ccc12`, for which the Kb in experiment [4] is 3670 nM.
Molecule `CCc1c(C(=O)NCCc2ccc(N(C)C)cc2)[nH]c2cc(F)ccc12` registered a Kb in experiment [4] of 1580 nM.
In the case of `CCCCc1c(C(=O)NCCc2ccc(N(C)C)cc2)[nH]c2ccc(Cl)cc12`, the Kb in experiment [4] turned out to be 209 nM.
On to `CCCc1c(C(=O)NCCc2ccc(N3CCCCC3)cc2)[nH]c2ccc(Cl)cc12`, for which, in experiment [4], the Kb was found to be 1750 nM.
